Calls of active or inactive are those of the source.

This note sets out measurements from ChEMBL document CHEMBL1781878, “Novel carbamate cholinesterase inhibitors that release biologically active amines following enzyme inhibition” (Bioorg Med Chem Lett, 2009).

The test system of data set [1] is Rattus norvegicus. Kind of data set: Inhibition of total plasma cholinesterase in rat at >64 mg/kg, po measured 60 mins post dose. The class given is functional. The method, boiled down: (§1)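 Rats given oral saline solutions of compound at the maximum tolerated or highest tested dose; sacrificed 60 min post-dose, blood collected and processed, plasma ChE activity measured spectrophotometrically (Ellman-type). n = 4 rats per group; mean reported.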

The subject of data set [2] is Rattus norvegicus. Description: Inhibition of total brain cholinesterase activity in rat at >64 mg/kg, po measured 30 to 180 mins post dose. The class given is functional. In short, it runs like this:
(§2)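 Rats received oral saline solutions at the maximum tolerated or highest tested dose; after sacrifice, brain samples processed and total ChE activity determined spectrophotometrically versus control. n = 4 animals per group, mean given.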

Data set [3] deals with Acetylcholinesterase (Homo sapiens) (UniProt P22303).
Chain of Acetylcholinesterase (Homo sapiens) (P22303 whole entry): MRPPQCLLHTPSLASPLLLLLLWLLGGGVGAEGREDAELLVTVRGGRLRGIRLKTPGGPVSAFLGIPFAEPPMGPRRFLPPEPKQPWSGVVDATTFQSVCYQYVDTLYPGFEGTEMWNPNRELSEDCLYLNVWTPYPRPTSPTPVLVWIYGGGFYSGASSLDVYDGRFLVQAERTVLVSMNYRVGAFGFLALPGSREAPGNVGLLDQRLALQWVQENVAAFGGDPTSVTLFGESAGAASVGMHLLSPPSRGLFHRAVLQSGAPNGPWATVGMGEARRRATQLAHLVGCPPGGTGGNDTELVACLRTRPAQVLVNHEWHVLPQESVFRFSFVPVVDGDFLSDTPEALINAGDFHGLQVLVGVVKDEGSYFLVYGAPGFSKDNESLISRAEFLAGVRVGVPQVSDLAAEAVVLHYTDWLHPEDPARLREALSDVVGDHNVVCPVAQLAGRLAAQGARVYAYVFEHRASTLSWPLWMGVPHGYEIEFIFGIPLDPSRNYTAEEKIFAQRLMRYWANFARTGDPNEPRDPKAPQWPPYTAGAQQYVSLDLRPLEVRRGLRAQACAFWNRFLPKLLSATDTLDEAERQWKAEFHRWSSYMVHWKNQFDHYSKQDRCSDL
In data set [4] the test system is Rattus norvegicus. Description: Inhibition of total plasma cholinesterase in rat at 5 mg/kg, po measured 30 to 180 mins post dose. The class given is functional. The method, boiled down:
(§3)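 Oral dosing in saline to rats; animals sacrificed at 30, 60 and 180 min; plasma and brain processed and ChE activity read spectrophotometrically. Value is mean of the three time points; n = 4 rats per group.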

In data set [5] the test system is Rattus norvegicus. Description: Inhibition of total brain cholinesterase activity in rat at 5 mg/kg, po measured 30 to 180 mins post dose. The format is functional. The method, boiled down: as §3
Data set [6] has as its system Rattus norvegicus. Kind of data set: Toxicity in rat assessed as induction of diarrhea incidence at 5 mg/kg, po. The format is organism-based. Details: dose 5 mg/kg, route oral. The following applies: in vivo. The method, boiled down: (§4)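 Rats dosed orally and observed for cholinergic signs (salivation, lacrimation, fasciculations, diarrhea, seizures) and overt behaviour including locomotor stimulation. MTD defined as the dose giving clear, reversible, non-life-threatening cholinergic effects.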

The test system of data set [7] is Rattus norvegicus. Kind of data set: Toxicity in rat assessed as induction of seizures incidence at 5 mg/kg, po. The class given is organism-based. The following applies: in vivo. Details: dose 5 mg/kg, route oral. In short, it runs like this:
as §4

Data set [8] deals with Rattus norvegicus. Kind of data set: Toxicity in rat assessed as induction of severe fasciculation, salivation and lacrimation incidence at 5 mg/kg, po. The format is organism-based. The arrangement: dose 5 mg/kg, route oral. Particulars: in vivo. The method, boiled down: as §4
For data set [9], the system named is Rattus norvegicus. Description: Memory enhancing effect in rat Scopolamine passive avoidance model assessed as reversal of Scopolamine-induced amnesia by measuring step-through latencies at 12 mg/kg, ip compound administered 30 mins before training and Scopolamine added 40 mins before training. The format is functional, organism-based. The arrangement: dose 12 mg/kg. The method, boiled down:
(§5)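 Passive avoidance in rats: scopolamine hydrobromide 0.2 mg/kg sc 40 min before training; saline or compound ip 30 min before training. Retention test 24 h later, identical to training but without foot-shock or drug; latency to enter dark chamber recorded.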

For the next data set, the species on record is Homo sapiens. Kind of data set: Selectivity index, ratio of IC50 for purified human […] to IC50 for human recombinant AChE. In short, it runs like this: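 Modified Ellman assay on recombinant human AChE and human serum-purified BuChE. Enzyme and inhibitor were preincubated 30 min at 25 °C in 10 mM Tris pH 8.0, then ATCh (0.3 mM) was added with DTNB (0.33 mM final). A405 was read for 5 min and initial rates compared to control. IC50s come from Dixon plots (≥5 inhibitor concentrations), triplicate, 2–3 independent runs. Selectivity is the ratio of the two IC50s.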

Data set [10] relates to Rattus norvegicus. Kind of data set: Inhibition of total plasma cholinesterase in rat at >100 mg/kg, po measured 60 mins post dose. The format is functional. In short, it runs like this: as §1
Data set [11] deals with Rattus norvegicus. Kind of data set: Inhibition of total brain cholinesterase activity in rat at >100 mg/kg, po measured 30 to 180 mins post dose. The class given is functional. The method, boiled down:
as §2

Data set [12] relates to Rattus norvegicus. Description: Toxicity in rat assessed as locomotor stimulation at 100 mg/kg, po. The format is organism-based. Details: dose 100 mg/kg, route oral. Particulars: in vivo. The method, boiled down:
as §4

Data set [13] deals with Rattus norvegicus. Kind of data set: Inhibition of cholinesterase activity in rat assessed as reconstituted enzyme-mediated release of amphetamine in to plasma at 64 mg/kg, po measured 1 hr post dose. The format is functional. In short, it runs like this: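 Rats dosed orally with test compound in saline; plasma collected 1 h post-dose and amphetamine content quantified by LC/MS/MS.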

Data set [14] deals with Rattus norvegicus. Kind of data set: Memory enhancing effect in rat Scopolamine passive avoidance model assessed as reversal of Scopolamine-induced amnesia by measuring step-through latencies at 8 mg/kg, ip compound administered 30 mins before training and Scopolamine added 40 mins before training. The class given is functional, organism-based. Details: dose 8 mg/kg. The method, boiled down:
as §5

Another data set has as its target Cholinesterase (Homo sapiens, UniProt P06276). Kind of data set: Inhibition of purified human plasma BuChE preincubated for 30 mins before DTNB substrate addition by spectrophotometric assay based Ellman's method. In short, it runs like this:
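Enzyme: human BuChE purified from serum. Modified Ellman assay. Inhibitor preincubated with enzyme 30 min at 25 °C in 10 mM Tris pH 8.0, then acetylthiocholine (0.3 mM) added; DTNB 0.33 mM final. At least five inhibitor levels plotted as Dixon plot; IC50 from x-intercept. Triplicates, two or three independent experiments.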
(Ellman's reagent forms a yellow product with free thiols.)

Data set [15] is described as follows: Toxicity in po dosed rat assessed as maximum tolerated dose at which reversible and non-life threatening cholinergic effect observed. The class given is organism-based. The following applies: in vivo. The method, boiled down:
as §4

Data set [16] relates to Rattus norvegicus. Kind of data set: Inhibition of total plasma cholinesterase in rat at 10 mg/kg, po measured 60 mins post dose. The format is functional. Particulars: 1 h. In short, it runs like this:
as §1

Data set [17] relates to Rattus norvegicus. Description: Inhibition of total brain cholinesterase activity in rat at 10 mg/kg, po measured 30 to 180 mins post dose. The class given is functional. The method, boiled down:
as §2

The subject of data set [18] is Rattus norvegicus. Kind of data set: Inhibition of total plasma cholinesterase in rat at 32 mg/kg, po measured 60 mins post dose. The class given is functional. Particulars: 1 h. In short, it runs like this:
as §1

Data set [19] deals with Rattus norvegicus. Description: Inhibition of total brain cholinesterase activity in rat at 32 mg/kg, po measured 30 to 180 mins post dose. The format is functional. In short, it runs like this:
as §2

Chain of Cholinesterase (P06276 whole entry): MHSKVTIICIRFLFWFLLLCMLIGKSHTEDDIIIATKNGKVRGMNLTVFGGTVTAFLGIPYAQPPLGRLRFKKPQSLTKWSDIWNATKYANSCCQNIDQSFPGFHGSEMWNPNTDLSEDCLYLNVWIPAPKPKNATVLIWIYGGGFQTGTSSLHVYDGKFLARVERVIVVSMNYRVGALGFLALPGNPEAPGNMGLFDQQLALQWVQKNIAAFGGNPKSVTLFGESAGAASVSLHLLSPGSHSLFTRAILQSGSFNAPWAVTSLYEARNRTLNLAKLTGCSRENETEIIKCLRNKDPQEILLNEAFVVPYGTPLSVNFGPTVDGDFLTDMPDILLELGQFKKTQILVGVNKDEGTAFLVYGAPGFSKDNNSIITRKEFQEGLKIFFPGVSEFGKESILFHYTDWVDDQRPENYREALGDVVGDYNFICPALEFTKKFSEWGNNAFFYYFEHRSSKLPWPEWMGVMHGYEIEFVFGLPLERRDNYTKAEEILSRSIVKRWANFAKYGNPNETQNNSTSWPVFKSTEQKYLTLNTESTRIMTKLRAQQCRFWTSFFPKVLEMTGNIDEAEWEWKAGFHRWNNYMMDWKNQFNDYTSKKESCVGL

For the molecule `C[C@@H](c1cccc(OC(=O)N(C)[C@@H](C)Cc2ccccc2)c1)N(C)C.Cl`, the “inhibition (INH)” value in the data set on Rattus norvegicus [1] and with Rattus norvegicus [2] was 50% throughout. In data set [3], the T1/2 is above 24 h.
What is called inhibition in vivo is the relative decrease from the control value, in per cent. Low readings indicate a weak effect, high ones a strong effect. For the molecule `CCN(C)C(=O)Oc1cccc([C@H](C)N(C)C)c1` [RIVASTIGMINE], the inhibition in vivo at 5 mg/kg in the data set with Rattus norvegicus [4] turned out to be 39%; in the data set on Rattus norvegicus [5] it was 56%. Besides, the Activity result with Rattus norvegicus [6], in the data set on Rattus norvegicus [7] and in the data set on Rattus norvegicus [8] was “Toxic” throughout. Besides, the T1/2 in [3] is above 24 h.
Turning to `C[C@@H](Cc1ccccc1)NC(=O)Oc1cccc([C@H](C)N(C)C)c1.Cl`, the inhibition result in the data set with Rattus norvegicus [9] and in the data set on Rattus norvegicus [14] was “Active” in each case. Also, the Ratio IC50 in the data set filed under Homo sapiens was 14. Further, the “inhibition (INH)” value is 59% in the data set on Rattus norvegicus [10] and 72% in the data set with Rattus norvegicus [11]. Further, the Activity entry is “Non-toxic” in the data set on Rattus norvegicus [12] and 17 ng/mL with Rattus norvegicus [13]. Also, the T1/2 in [3] is 1.2 h.
As a reminder, the IC50 is the concentration that inhibits the measured activity by half. Low readings indicate inhibition by little substance, high ones a need for much substance. A word on the MTD: it is the highest dose tested that stayed within the study's limit of toxicity. `C[C@H](Cc1ccccc1)N(C)C(=O)Oc1cccc([C@H](C)N(C)C)c1.Cl` showed an IC50 against Cholinesterase of 24.4 µM. Moreover, in [15], the MTD is 10 mg/kg. Moreover, the inhibition in vivo at 10 mg/kg with Rattus norvegicus [16] stood at 45%; in the data set on Rattus norvegicus [17] it was 64%. For the same molecule, the T1/2 in [3] was above 24 h.
On to `C[C@H](Cc1ccccc1)NC(=O)Oc1cccc([C@H](C)N(C)C)c1`, for which the Ratio IC50 in the data set filed under Homo sapiens stood at 1. The inhibition in vivo at 32 mg/kg in the data set with Rattus norvegicus [18] worked out at 26%; in the data set on Rattus norvegicus [19] it was 25%. Moreover, in [3], the T1/2 came out at 12 h.
